High-throughput results from PubChem BioAssay.
Rows were chosen to be rich in hits. Some 1.9% of all compounds tested hit in one or more screens of this group.
Runt-CBFb FRET: Runt domain-CBFb interaction inhibition | Q01196+Q13951 | Cerulean-Runt/Venus-CBFb FRET ratio 530/480, 1 h | inhibition, % at 20 µM | actives 0.46% (n = 220,000) | AID 1496;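 active means inhibition over about 50% at 20 µM in the single-dose screen, limit read from the data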;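 further: 0% = DMSO wells and 100% = excess unlabeled CBFb competitor control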
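Assay system: Cerulean-Runt domain / Medium: Tris 50 mM pH 7.5, KCl, K2SO4, 0.01% BSA / Timing: protein complex preformed 1 h, compound exposure 1 h, room temperature, dark / Measured by: FRET, excitation 422 nm, emission at 530 and 480 nm / Evaluation: loss of energy transfer signal / Control set: 5 µM unlabeled CBFb as full-inhibition high control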
Hck-Nef inh: human Hck-Nef kinase inhibition; P08631; Recombinant Hck-YEEI plus Nef, Z-Lyte FRET kinase assay; inhibition, % at 20 µM; actives 0.68% (n = 220,000);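 active means Hck-Nef kinase inhibition above about 50%, limit read from the data; inactive means inhibition below that limit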;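 further: 0% = DMSO with Hck plus Nef and 100% = Hck alone without Nef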
Target sequence (P08631 whole entry, looked up): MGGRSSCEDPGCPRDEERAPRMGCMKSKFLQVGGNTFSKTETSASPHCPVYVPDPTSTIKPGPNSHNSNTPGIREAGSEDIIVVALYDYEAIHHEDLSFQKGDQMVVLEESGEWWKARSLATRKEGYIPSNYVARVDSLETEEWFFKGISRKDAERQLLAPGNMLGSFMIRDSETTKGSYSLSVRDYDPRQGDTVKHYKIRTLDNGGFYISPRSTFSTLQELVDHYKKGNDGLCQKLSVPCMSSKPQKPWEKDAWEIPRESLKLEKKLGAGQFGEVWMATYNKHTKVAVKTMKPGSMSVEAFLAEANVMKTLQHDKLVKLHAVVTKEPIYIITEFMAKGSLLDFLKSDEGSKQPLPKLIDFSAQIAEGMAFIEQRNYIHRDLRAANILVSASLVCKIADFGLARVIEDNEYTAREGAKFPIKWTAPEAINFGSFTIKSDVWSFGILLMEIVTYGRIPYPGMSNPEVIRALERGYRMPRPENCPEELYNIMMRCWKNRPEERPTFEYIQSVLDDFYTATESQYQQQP
Runt-SMMHC FRET: Runt domain-CBFb-SMMHC interaction inhibition | actives 0.74% (n = 220,000) | Cerulean-Runt/Venus-CBFb-SMMHC FRET ratio 530/480, 1 h | inhibition, % at 20 µM | AID 1434;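 active means mean inhibition across duplicate retests at 20 µM reaching about 50%, limit read from the data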;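 further: 0% = DMSO wells and 100% = wells with excess untagged CBFb-SMMHC; inhibitors lower the FRET ratio by blocking Runt binding to CBFb-SMMHC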
RanGTP-Imp inh: disruptors of Ran-importin-beta complex formation – biochemical, FRET, CFP-Ran, YFP-importin-beta, homogeneous, primary screen | cell-free CFP-Ran/YFP-importin-beta FRET ratio | inhibition, % (no concentration beside the values) | actives 1.1% (n = 300,000) | AID 2216;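 active means more than half of the replicate wells show a fall in the fluorescence ratio signal beyond about 16%, limit read from the data, passing the limit was not always enough; inconclusive means exactly half of the replicate wells pass the set limit; inactive means fewer than half of replicates pass the limit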;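 further: 0% = DMSO wells and 100% = Ran loaded with GDP instead of GTP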
Tb hexokinase: T. brucei hexokinase 1 inhibition; recombinant TbHK1, G6PDH-coupled NADH A340; inhibition, % at 10 µM; actives 0.11% (n = 220,000); AID 1430;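 active means inhibition of 50% or more in the single-dose primary screen; inactive means inhibition below 50%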
Hck Nef conf: Hck-Nef kinase inhibition, confirmation; shares compounds with Hck-Nef inh; Recombinant Hck-YEEI:Nef, Z-Lyte FRET kinase assay; calls only at 10 µM; actives 28% (n = 1,300); AID 463188;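 active means average inhibition of at least 50%, with Z-scores no higher than 3 in both the phospho-tyrosine peptide and fluorescence counterscreens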
Numbers without * were called inactive; i = inactive; ? = inconclusive; · = no result shown; + = active, no number.

SMILES	Runt-CBFb FRET	Hck-Nef inh	Runt-SMMHC FRET	RanGTP-Imp inh	Tb hexokinase	Hck Nef conf
Cc1cc(C)cc(NC(=O)c2ccc(CSc3nnc(C)s3)cc2)c1	-6	101*	-6	4	-9	i
CCc1ccc(Nc2ncnc3nc[nH]c23)cc1	0	63*	2	-3	-15	+
COc1ccc(/C=C2\SC(=N)N(c3ccc(F)cc3)C2=O)cc1OC	-1	63*	-7	3	-32	+
O=C1C=C(NCc2ccccc2)CCC1	2	4	0	?	-5	·
O/N=C/c1cn(-c2ccccc2)nn1	0	24	1	-2	2	·
OCCN1CCN(c2nc(-c3ccccc3O)nc3ccccc23)CC1	·	·	·	0	·	·
C/C(=N\Nc1ccc(S(N)(=O)=O)cc1[N+](=O)[O-])c1ccc2c(c1)OCO2	-1	65*	-2	-2	-19	+
Cc1ccc(C)c(S(=O)(=O)N2CCN(C(=O)c3sccc3C)CC2)c1	·	·	·	3	·	·
CC(=O)NS(=O)(=O)c1ccc(NC(=O)c2cc(-c3ccc(C)c(C)c3)nc3ccccc23)cc1	0	52*	-7	0	-14	+
CCCn1nnnc1NC(=O)c1cc(Cl)ccc1Cl	0	-1	3	1	-1	·
O=C(O)CCCN1C(=O)/C(=C/C=C/c2ccco2)SC1=S	46	84*	-3	-9	0	i
COc1ccc(CCn2c(=N)c(C(=O)NCCN3CCOCC3)cc3c(=O)n4ccccc4nc32)cc1OC	·	·	·	-1	·	·
O=C(Oc1ccc2ccc(=O)oc2c1)C1CCCCC1	30	67*	48	4	34	i
C=CCNC(=O)c1c(N)n(-c2cccc(S(N)(=O)=O)c2)c2nc3ccccc3nc12	80*	58*	38	·	-3	i
CC1=NN(c2cccc(C(=O)O)c2)C(=O)/C1=C\C=C/c1ccccc1	18	59*	12	-1	-4	i
Cc1cc2nc(-c3ccc(SCc4ccc(C(=O)O)cc4)nc3)[nH]c2cc1C	3	74*	-3	3	-38	+
Cc1ccccc1/C=N/Nc1ncnc2nc[nH]c12	-1	75*	1	1	-101	+
N#Cc1c(NC(=S)NC(=O)c2ccccc2)sc2c1CCN(CCc1ccccc1)C2	4	9	82*	157*	-3	·
CCN1CCN(Cc2ccc(NC(=O)c3ccc(C)c(NC(=O)c4ccc5n[nH]nc5c4)c3)cc2C(F)(F)F)CC1	1	76*	1	-2	8	+
CCCCC(=O)N1CCN(c2nc3ccc(Cl)cc3s2)CC1	·	·	·	-1	·	·
COc1cccc(C2C3CN(C)CC=C3C(C#N)=C(N)C2(C#N)C#N)c1OC (stereo not drawn)	74*	12	62*	39*	-7	·
CC(C)c1nnc(SCC(=O)Nc2ccc3c(c2)OCCO3)n1C	·	·	·	3	·	·
O=C1SC(SCc2ccccc2Cl)=N/C1=C\c1ccc(C(=O)O)cc1	3	63*	1	-2	-4	i
Cc1cccc(NC(=O)CSc2nc(COc3ccccc3)nc3ccccc23)c1C	-5	60*	-9	-1	-2	i
COC(=O)Cc1[nH]n(-c2nc3ccccc3s2)c(=O)c1C(C)=Nc1ccc(Cl)cc1	2	64*	-11	2	-38	i
SMILES	Runt-CBFb FRET	Hck-Nef inh	Runt-SMMHC FRET	RanGTP-Imp inh	Tb hexokinase	Hck Nef conf
CC(=O)Nc1nc(C)c(-c2csc(Nc3cccc([N+](=O)[O-])c3)n2)s1	0	51*	8	?	-13	i
COc1c(C)cc(C(=O)C2CCCN(C(=O)CCc3scnc3C)C2)cc1C (stereo not drawn)	1	8	-8	3	-6	·
CCC(C)C(=O)Nc1cc(C(=O)OC)ccc1C(=O)OC (stereo not drawn)	3	2	-1	5	-8	·
CC1CCC(C(C)C)C2=C1C(C#N)(C#N)C(C#N)(C#N)C(c1ccccc1)N2 (stereo not drawn)	8	18	-3	-4	-3	·
CC(C)N1CCc2c(sc(NC(=O)CCS(=O)(=O)c3ccccc3)c2C#N)C1	·	·	·	169*	·	·
O=C(Oc1ccc(C(=S)N2CCOCC2)cc1Br)c1cc(Cl)ccc1Cl	·	0	-4	1	-3	·
S=c1[nH]nc(-c2cccc(Cl)c2)n1/N=C/c1ccc(-c2ccccc2Br)o1	1	58*	2	?	-40	i
CC(=O)c1cccc(NC(=O)CC2S/C(=N/N=C/c3ccccc3)NC2=O)c1 (stereo not drawn)	-3	53*	-2	3	-9	i
O=C1ON=C(c2ccccc2)/C1=C\c1ccco1	9	54*	37	-5	16	i
O=c1[nH]c(O)c(/C=C2\C=Nc3ccccc32)[nH]1	5	60*	-4	9	-45	i
Cc1cccc(Nc2cc(C)c3c(O)cccc3n2)c1C	2	-5	-4	1	-6	·
FC(F)(F)c1cnc(Oc2cccc3ccccc23)c(Cl)c1	-2	-2	2	-3	33	·
COc1ccc(OC)c(C2Nc3c(Cl)ccc(C(=O)O)c3C3C=CCC32)c1 (stereo not drawn)	21	-7	14	0	11	·
COc1cccc(-n2c(C)c3c(OC)cccc(=O)c3c2C)c1	4	51*	-9	0	-4	i
Cc1ccc(C)n1Cc1ccc(C(=O)O)cc1	4	74*	2	·	4	i
N#Cc1c(-c2ccccc2Cl)c2c([nH]c1=O)-c1ccccc1OC2	95*	146*	82*	131*	-31	i
CCOC(=O)c1nc(Nc2ccc(Nc3ccccc3)cc2)c2ccccc2n1	·	94*	-3	0	-16	i
COc1ccccc1/C=C/C=c1\sc2nc(=O)c(Cc3ccccc3)nn2c1=O	-1	81*	-51	1	6	+
CC(=O)N1CCc2c(sc(NC(=O)C3CCCN3S(=O)(=O)c3cccs3)c2C(N)=O)C1 (stereo not drawn)	·	·	·	-6	·	·
COC(=O)c1nn(-c2ccc(C)cc2)c2nnc(Cc3ccccc3)c(=O)n12	-7	-2	-3	-6	-7	·
Cn1nccc1C(=O)Nc1sc2c(c1C(N)=O)CCCC2	2	68*	-1	-1	-14	i
